This note sets out measurements from ChEMBL document CHEMBL1152227, “Structure-activity relationships of 1,4-dihydropyridines that act as enhancers of the vanilloid receptor 1 (TRPV1)” (Bioorg Med Chem, 2008).

Calls of active or inactive are those of the source. The rule behind the calls is not given here.

In experiment [1] the target is T1, Transient receptor potential cation channel subfamily V member 1 (Homo sapiens, UniProt Q8NER1). The experiment can be described thus: Agonist activity at epsilon-epitope tagged TRPV1 receptor expressed in mouse NIH3T3 cells assessed as effect on 45Ca2+ influx by microplate liquid scintillation counter. The experiment is classed as functional, cell-based. In outline:
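NIH3T3 cells stably expressing ε-tagged TRPV1 were seeded the day before and grown at 35°C. Test compound given without capsaicin, top concentration 100 µM, 2% DMSO. 45Ca2+ uptake run 10 min at 20°C in Tris-HBSS (pH 7.5) with ascorbate, 10 µM Ca2+ and 0.8 mM Mg2+. Cells were washed, lysed in RIPA and counted by scintillation.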

Another experiment addresses T2, Adenosine receptor A3 (Homo sapiens, UniProt P0DMS8).
T2 sequence (P0DMS8 whole entry): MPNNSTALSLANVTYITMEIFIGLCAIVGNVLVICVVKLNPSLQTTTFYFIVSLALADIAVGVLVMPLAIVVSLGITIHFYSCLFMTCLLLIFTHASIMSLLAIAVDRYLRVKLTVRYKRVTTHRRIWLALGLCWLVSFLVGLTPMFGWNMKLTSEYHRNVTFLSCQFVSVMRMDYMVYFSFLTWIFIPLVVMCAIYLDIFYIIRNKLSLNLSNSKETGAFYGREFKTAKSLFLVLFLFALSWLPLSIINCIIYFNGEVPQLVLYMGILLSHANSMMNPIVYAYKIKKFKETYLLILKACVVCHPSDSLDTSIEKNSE
The experiment can be described thus: Binding affinity to human adenosine A3 receptor.

Experiment [2] addresses T3, Adenosine receptor A3 (Rattus norvegicus) (UniProt P28647).
T3 sequence (whole entry): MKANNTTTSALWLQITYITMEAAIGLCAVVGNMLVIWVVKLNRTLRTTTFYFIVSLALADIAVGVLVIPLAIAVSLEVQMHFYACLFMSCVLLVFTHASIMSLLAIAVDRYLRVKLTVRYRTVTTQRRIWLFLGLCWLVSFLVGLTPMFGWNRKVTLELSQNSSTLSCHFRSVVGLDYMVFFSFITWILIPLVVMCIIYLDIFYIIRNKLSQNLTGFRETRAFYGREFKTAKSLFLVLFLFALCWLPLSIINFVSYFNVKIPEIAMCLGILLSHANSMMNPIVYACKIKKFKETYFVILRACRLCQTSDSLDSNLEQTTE
The experiment can be described thus: Binding affinity to rat adenosine A3 receptor.

Experiment [3] concerns the target T1, Transient receptor potential cation channel subfamily V member 1. The experiment can be described thus: Agonist-enhancing activity in epsilon-epitope tagged TRPV1 receptor expressed in mouse NIH3T3 cells assessed as capsaicin-induced 45Ca2+ influx at 100 uM by microplate liquid scintillation counter relative to capsaicin alone. In kind it is functional, cell-based. The procedure, abridged: (§1)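 Stable ε-tagged TRPV1 NIH3T3 cells. Uptake with capsaicin 2 µM, 10 min at 20°C, 0.5 µCi/well 45Ca2+ in Tris-HBSS pH 7.5. Compound up to 100 µM, 2% DMSO, from 5 mM stocks, duplicate wells per concentration. Data normalized to capsaicin-only wells (100%). Variable-slope fit gave EC50 and ΔEmax; compounds too weak to fit were given ΔEmax at the top concentration.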

Experiment [4] concerns the target Transient receptor potential cation channel subfamily V member 1 (Rattus norvegicus) (UniProt O35433). The experiment can be described thus: Agonist-enhancing activity at TRPV1 receptor in E15 rat primary dorsal root ganglion cells assessed as increase in intracellular calcium levels at 10 uM by Fura-4F AM based fluorimetric method relative to capsaicin alone. In kind it is functional, tissue-based. The procedure, abridged:
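E15 rat DRG neurons on poly-ornithine/laminin coverslips, cultured 4–6 days. Loaded with 2.5 µM Fura-4F AM for 20 min at room temperature and perfused at 0.5 mL/min in pH 7.4 HEPES saline with ascorbate. Exposed 30 s to 200 nM capsaicin ± 10 µM compound, DMSO 0.04% in controls. 340/380 ratio read at 0.5 Hz and normalized to the 2-min baseline. Peak taken as the mean of 10 points, 3 coverslips per condition.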

Experiment [5] deals with T1, Transient receptor potential cation channel subfamily V member 1. The experiment can be described thus: Agonist-enhancing activity in epsilon-epitope tagged TRPV1 receptor expressed in mouse NIH3T3 cells assessed as capsaicin-induced 45Ca2+ influx by microplate liquid scintillation counter. The experiment is classed as functional, cell-based. In outline:
as §1

Experiment [6] concerns the target Transient receptor potential cation channel subfamily V member 1 (Rattus norvegicus) (UniProt O35433). The experiment can be described thus: Agonist activity at TRPV1 receptor in E15 rat primary dorsal root ganglion cells assessed as effect on 45Ca2+ influx by microplate liquid scintillation counter. In kind it is functional, tissue-based. The procedure, abridged:
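DRGs from E15 rat embryos, enzymatically dissociated, grown 5–6 days at 35°C. Test compound given without capsaicin. 45Ca2+ uptake run 10 min at 20°C in Tris-buffered (pH 7.5) HBSS with 1 mM ascorbate, 10 µM CaCl2 and 0.8 mM MgCl2, with 0.5 µCi/well tracer. Cells were washed, lysed in RIPA and counted by scintillation.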

T1 sequence (Q8NER1 whole entry): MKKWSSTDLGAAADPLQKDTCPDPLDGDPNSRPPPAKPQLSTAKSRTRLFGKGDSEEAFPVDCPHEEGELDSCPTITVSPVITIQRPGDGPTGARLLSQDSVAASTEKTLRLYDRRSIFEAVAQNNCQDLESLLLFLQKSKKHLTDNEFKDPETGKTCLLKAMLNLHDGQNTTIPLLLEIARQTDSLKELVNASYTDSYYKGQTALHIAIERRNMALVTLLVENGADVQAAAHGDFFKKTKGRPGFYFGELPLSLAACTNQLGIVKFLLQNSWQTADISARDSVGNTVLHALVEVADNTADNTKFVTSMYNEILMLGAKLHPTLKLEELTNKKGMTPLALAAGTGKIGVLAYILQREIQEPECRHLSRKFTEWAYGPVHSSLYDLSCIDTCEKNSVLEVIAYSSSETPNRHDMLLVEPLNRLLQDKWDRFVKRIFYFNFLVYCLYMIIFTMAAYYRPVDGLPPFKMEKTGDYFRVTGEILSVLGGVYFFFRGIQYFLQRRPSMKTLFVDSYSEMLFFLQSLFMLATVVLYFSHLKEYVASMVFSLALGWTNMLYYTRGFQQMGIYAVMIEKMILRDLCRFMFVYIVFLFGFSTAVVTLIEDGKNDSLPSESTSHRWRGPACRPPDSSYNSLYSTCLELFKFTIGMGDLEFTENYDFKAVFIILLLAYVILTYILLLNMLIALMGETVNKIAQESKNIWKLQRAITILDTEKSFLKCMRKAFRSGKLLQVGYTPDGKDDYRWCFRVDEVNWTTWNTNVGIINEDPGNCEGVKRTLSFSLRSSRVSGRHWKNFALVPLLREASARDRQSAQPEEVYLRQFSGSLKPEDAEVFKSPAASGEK
Sequence of Transient receptor potential cation channel subfamily V member 1 (Rattus norvegicus) (O35433 whole entry, the tested form may be a part): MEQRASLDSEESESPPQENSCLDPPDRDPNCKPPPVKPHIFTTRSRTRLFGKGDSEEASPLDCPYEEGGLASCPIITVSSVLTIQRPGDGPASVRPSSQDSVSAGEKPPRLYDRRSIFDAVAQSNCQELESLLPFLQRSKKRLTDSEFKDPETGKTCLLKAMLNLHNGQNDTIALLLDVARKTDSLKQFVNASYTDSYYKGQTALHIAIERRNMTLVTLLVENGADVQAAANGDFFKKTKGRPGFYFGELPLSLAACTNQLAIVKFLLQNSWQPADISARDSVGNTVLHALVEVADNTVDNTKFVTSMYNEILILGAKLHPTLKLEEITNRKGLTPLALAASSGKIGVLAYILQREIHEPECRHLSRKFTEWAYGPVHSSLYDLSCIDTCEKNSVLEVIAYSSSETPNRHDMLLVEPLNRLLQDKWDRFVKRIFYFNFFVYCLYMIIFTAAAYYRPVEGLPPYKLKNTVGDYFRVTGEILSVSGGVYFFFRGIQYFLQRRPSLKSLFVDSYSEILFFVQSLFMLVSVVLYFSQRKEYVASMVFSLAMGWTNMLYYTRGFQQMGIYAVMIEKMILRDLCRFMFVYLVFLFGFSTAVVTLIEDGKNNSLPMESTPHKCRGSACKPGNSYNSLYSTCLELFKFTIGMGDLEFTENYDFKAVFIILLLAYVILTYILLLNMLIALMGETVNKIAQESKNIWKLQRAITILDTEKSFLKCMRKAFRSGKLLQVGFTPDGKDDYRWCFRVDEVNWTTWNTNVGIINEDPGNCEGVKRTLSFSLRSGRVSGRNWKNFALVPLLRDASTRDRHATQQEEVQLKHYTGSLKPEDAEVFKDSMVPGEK

Turning to `CCOC(=O)C1=C(c2ccccc2)N=C(C)/C(=C(/O)SCCOC)C1CC` (configuration not stated), the result in experiment [1], in experiment [2] and in experiment [6] was inactive. The Ki on Adenosine receptor A3 is 4.58 µM. For the same compound, the Emax in experiment [3] is 626%. The Activity in experiment [4] was 13%. For the same compound, in experiment [5], the EC50 is 21.3 µM.
